Test [1] concerns Escherichia coli. As to the kind of experiment: Ratio of mutant prevention concentration to MIC99 for Escherichia coli KD1397 containing tolC::Tn10 gyrA+ mutant. The format is functional.
Test [2] deals with Escherichia coli. As to the kind of experiment: Antimicrobial activity against Escherichia coli KD1397 containing tolC::Tn10 gyrA+ mutant by agar or broth dilution method. The format is functional. In outline: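 MIC by agar or broth dilution in LB, 37°C: 10^4–10^5 CFU applied to plates or broth cultures with serial compound concentrations. Colonies counted after 2 days, or turbid growth scored after 1 day. MIC99 is the minimal concentration blocking colony formation by 99%, interpolated from log-log plots.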

Test [3] relates to Escherichia coli. As to the kind of experiment: Antimicrobial activity against Escherichia coli KD1397 containing tolC::Tn10 gyrA+ mutant assessed as bactericidal activity. In kind it is functional. In outline: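 Liquid-culture lethality: 5 × 10^6 CFU/ml aliquots exposed 20 h to a range of compound concentrations; survivors counted by dilution and plating on drug-free LB agar, overnight at 37°C. MBC taken as the concentration lowering survival by 99.9%.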

The test system of test [4] is Escherichia coli. As to the kind of experiment: Ratio of MBC to MIC99 in Escherichia coli KD1397 containing tolC::Tn10 gyrA+ mutant. In kind it is functional. The method in brief: (§1)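 MBC (99.9% kill after 20 h in liquid at 5 × 10^6 CFU/ml, survivors plated on drug-free agar) divided by MIC99 (99% block of colony formation, agar or broth dilution with 10^4–10^5 CFU, log-log interpolation); efflux-deficient tolC strain for line 4, wild-type DM4100 for line 5.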

Test [5] relates to Escherichia coli. As to the kind of experiment: Antimicrobial activity against wild type Escherichia coli DM4100 assessed as decrease in bacterial survival at 3 times MIC by agar plate method. In kind it is functional, organism-based. In outline:
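DM4100 (10^4 to 10^8 CFU) spread on quartered agar plates with drug at three times MIC; at various times a quarter excised, washed with LB, cells pelleted (5,000 × g, 5 min), diluted onto drug-free agar at 37°C, colonies counted at 24 and 48 h. Survival relative to untreated input, corrected for resistant mutants scored on 0.02 μg/ml ciprofloxacin agar; two replicate experiments.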

Test [6] relates to Escherichia coli. As to the kind of experiment: Antimicrobial activity against wild type Escherichia coli DM4100 assessed as bactericidal activity. In kind it is functional. In outline:
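Liquid-culture killing: E. coli at 5 × 10^6 CFU/ml exposed 20 h to a range of drug concentrations, survivors counted by dilution and plating on drug-free agar incubated overnight at 37°C; MBC taken as concentration lowering survival by 99.9%.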

In test [7] the test system is Escherichia coli. Briefly: Ratio of MBC to MIC99 in wild type Escherichia coli DM4100. In kind it is functional. In outline: as §1
Test [8] relates to Escherichia coli. As to the kind of experiment: Ratio of mutant prevention concentration to MIC99 for wild type Escherichia coli DM4100. In kind it is functional. In outline: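 Population analysis: stationary-phase DM4100 from LB spread on agar plates spanning a broad drug range; colonies counted, passaged on drug-free agar, then retested at the selecting concentration to confirm resistance. MPC is the concentration blocking colony formation from 10^10 CFU, expressed relative to MIC99.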

For test [9], the system named is Escherichia coli. Briefly: Antimicrobial activity against wild type Escherichia coli DM4100 by agar or broth dilution method. In kind it is functional. The method in brief:
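K-12 strain grown in LB at 37°C; 10^4–10^5 CFU applied to agar plates or broth with a dilution series of compound; colonies counted after 2 days or turbidity scored after 1 day. MIC99 is the concentration blocking colony formation by 99%, interpolated from log-log plots.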

The subject of test [10] is Escherichia coli. Briefly: Reduction quinolone resistant mutation in wild type Escherichia coli DM4100 assessed as decrease in recovery of resistant bacterial mutant colonies at 2 times MIC by agar plate assay. The format is functional, organism-based.
In test [11] the test system is Escherichia coli. Briefly: Reduction quinolone resistant mutation in wild type Escherichia coli DM4100 assessed as decrease in recovery of resistant bacterial mutant colonies at 5 times MIC by agar plate assay. The format is functional, organism-based. In outline:
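Same agar-plate accumulation assay at 5× MIC99 with an inoculum of 10^9 CFU. Drug added to molten LB agar, incubated at 37°C, and cumulative colonies scored at daily intervals. Repeated with inocula of 8 × 10^6 to 10^10 CFU in two replicate experiments.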

Test [12] concerns Escherichia coli. As to the kind of experiment: Reduction quinolone resistant mutation in wild type Escherichia coli DM4100 assessed as decrease in recovery of resistant bacterial mutant colonies by agar plate assay. The format is functional, organism-based. The method in brief: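 Drug added to molten LB agar; 10^4–10^10 CFU of E. coli applied and incubated at 37°C for up to 2 weeks, with cumulative colonies counted daily. Day-1 colonies are taken as the preexisting-mutant baseline. Drug concentration is normalized to MIC99.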

In brackets after ≈: the same amount, converted by molar mass. Activity calls are given as the source filed them. No cut-off for these calls is given here.

For `COc1c(N2CC[C@@H](CN)C2)c(F)cc2c(=O)n(N)c(=O)n(C3CC3)c12`, the results for the Ratio in test [1] and in [4] were 3 and 2, respectively. The MIC99 (usually an inhibitory concentration at the 99% level, which refers to growth in some studies and to a panel of isolates in others) in test [2] came to 0.5 µg/mL (≈ 1.38 µM). The minimal bactericidal concentration (MBC) – broadly, the lowest tested concentration that kills the bacteria rather than only halting them – in test [3] stood at 1 µg/mL (≈ 2.75 µM).

In the case of `CCN1CCN(c2c(F)cc3c(=O)c(C(=O)O)cn(C4CC4)c3c2OC)CC1`, the inhibition result in [5], in test [10] and in [11] was “Active” each time. The MBC in test [6] worked out at 0.27 µg/mL (≈ 0.693 µM). For the same compound, the figures for the Ratio in test [7] and in test [8] were 1.9 and 7, respectively. The same compound displayed an MIC99 in test [9] of 0.14 µg/mL (≈ 0.36 µM).

As to `CCn1cc(C(=O)O)c(=O)c2ccc(C)nc21`, the inhibition result in test [12] is “Dose-dependent effect”.

For `CCC1CN(c2cc3c(cc2F)c(=O)c(C(=O)O)cn3C2CC2)CCN1` (configuration not stated), the inhibition result in test [5], in test [10] and in [11] was “Active” in each case. Further, the MBC in [6] was found to be 0.16 µg/mL (≈ 0.445 µM). The results for the Ratio in [7] and in test [8] were 3.5 and 10, respectively. Moreover, the MIC99 in test [9] was found to be 0.045 µg/mL (≈ 0.125 µM).

Turning to `CCC1CN(c2c(F)cc3c(=O)c(C(=O)O)cn(C4CC4)c3c2OC)CCN1` (configuration not stated), the inhibition result in test [5], in [10] and in [11] was “Active” throughout. Further, in test [6], the MBC turned out to be 0.33 µg/mL (≈ 0.847 µM). Also, the Ratio came to 3 in [7] and 6 in test [8]. In addition, the MIC99 in test [9] worked out at 0.11 µg/mL (≈ 0.282 µM).

Turning to `CCN1CCN(c2cc3c(cc2F)c(=O)c(C(=O)O)cn3C2CC2)CC1` [ENROFLOXACIN], the inhibition entry in test [5], in [10] and in [11] was “Active” in each case. Besides, the MBC in test [6] was 0.07 µg/mL (≈ 0.195 µM). For the same compound, the figures for the Ratio in test [7] and in test [8] were 3.2 and 15, respectively. In addition, in [9], the MIC99 stood at 0.022 µg/mL (≈ 0.0612 µM).

Take `COc1c(N2CC[C@@H](CN)C2)c(F)cc2c(=O)c(C(=O)O)cn(C3CC3)c12`: the results for the Ratio in test [1] and in [4] were 8 and 2.5, respectively. For the same compound, the MIC99 in [2] was 0.004 µg/mL (≈ 0.0107 µM). Besides, the MBC in test [3] came out at 0.01 µg/mL (≈ 0.0266 µM).

Source of the values: ChEMBL document CHEMBL1212737, “Novel approach for comparing the abilities of quinolones to restrict the emergence of resistant mutants during quinolone exposure” (2010).
